Assay outcomes (PubChem)
EP2 mod = modulators of human EP2 prostaglandin E2 receptor | P43116 | EP2-expressing cells, cAMP HTRF FRET, PGE2 co-stimulation | induction, % at 25 µM | hit rate 0.83% among 260,000 | AID 940;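 active means compounds whose cAMP rise, as percent of the full-agonist control response, exceeds 60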;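 further: rat C6 glioma line stably carrying human EP2 under a CMV promoter; the protocol text gives 20 µM as final concentration; 100% = response of wells given 1 µM PGE2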
NPY-Y2 antag = NPY-Y2 (human) receptor antagonism | AID 793 | NPY-Y2 expressing cells, antagonist mode | P49146 | hit rate 0.99% among 140,000 | inhibition, % at 2.7 µM; in the data active means inhibition above about 17%;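 further: 0% = vehicle with agonist challenge and 100% = reference antagonist with challenge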
EP2 antag = EP2 receptor (human) inhibition | C6 glioma cells expressing human EP2, cAMP TR-FRET; cells stimulated with saturating PGE2 | inhibition, % at 25 µM | hit rate 0.52% among 260,000 | AID 1422;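 active means percent inhibition above 40 after rounding to a whole number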;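 further: rat C6 glioma host cells with rolipram phosphodiesterase inhibitor present; the protocol text gives 20 µM as final concentration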
NPY Y1 blocker = blocks the human neuropeptide Y Y1 receptor; hit rate 1% among 200,000; HEK293-CNG Y1 cells, membrane potential fluorescence; NPY at EC95, then isoproterenol; P25929; inhibition, % at 3.6 µM;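 active means inhibition above the campaign mean inhibition of all tested compounds plus 3 SD, cut at about 20% in these data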;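 further: 0% = DMSO wells given NPY plus isoproterenol and 100% = isoproterenol alone without NPY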
Target sequence (P25929 whole entry, looked up): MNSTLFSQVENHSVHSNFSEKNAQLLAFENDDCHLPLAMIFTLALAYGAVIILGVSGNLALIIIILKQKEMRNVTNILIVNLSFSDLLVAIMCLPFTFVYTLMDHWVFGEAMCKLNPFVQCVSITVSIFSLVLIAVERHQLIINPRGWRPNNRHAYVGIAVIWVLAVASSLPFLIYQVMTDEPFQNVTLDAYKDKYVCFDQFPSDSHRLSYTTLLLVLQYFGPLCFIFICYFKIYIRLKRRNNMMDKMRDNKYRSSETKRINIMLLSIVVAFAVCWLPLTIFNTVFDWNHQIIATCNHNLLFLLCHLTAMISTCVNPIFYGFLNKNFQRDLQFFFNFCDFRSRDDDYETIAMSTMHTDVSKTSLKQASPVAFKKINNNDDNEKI
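Test system: HEK293 cells co-expressing NPY Y1 receptor and cyclic-nucleotide gated channel; Also added: NPY (25 nM), isoproterenol (1 µM), Ro 20-1724 (25 µM); Compound dosing: one concentration, 3.6 µM, in 0.4% DMSO; Timing: dye 3 h, compound 60 min room temperature, stimulation 45 min; Technique: Membrane-potential fluorescent dye readout.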
NPY1 pot ag = human NPY-Y1 potentiation or agonism, primary screen; P25929; NPY-Y1 expressing cells, potentiator/agonist activation; activation, % at 3.6 µM; hit rate 0.37% among 220,000; AID 1304; in the data active means activation above about 33%, passing the limit was not always enough;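 further: cells stimulated with NPY at EC10 then isoproterenol at EC100; 0% = low agonist plus stimulus and 100% = saturating agonist plus stimulus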
NPY2 pot ag = human NPY-Y2 potentiation or agonism, primary screen. P49146. cells expressing NPY-Y2, potentiator/agonist read-out. activation, % at 3.6 µM. hit rate 0.45% among 220,000. AID 1359; in the data active means activation above about 27%;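 further: cells stimulated with NPY near EC25 plus isoproterenol at EC100; 0% = vehicle plus submaximal agonist and 100% = vehicle plus saturating agonist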
NPY1 antag ctr = human NPY-Y1 antagonism in NPY-Y2 counter-screen; inhibition, % at 3.6 µM; cell-based NPY-Y1 antagonism counterscreen; shares compounds with NPY-Y2 antag; hit rate 19% among 710; in the data active means inhibition above about 20%;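 further: cells challenged with NPY then isoproterenol with cAMP sensed through a CNG channel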
NPY-Y2 ant conf = confirmation of human neuropeptide Y receptor Y2 antagonists; shares compounds with NPY-Y2 antag; HEK293 NPY-Y2 CNG channel, membrane potential fluorescence; inhibition, % at 2.8 µM; hit rate 32% among 710; AID 1257;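 active means mean inhibition of triplicate wells above the hit cutoff set in the primary screen, cut at about 17% in these data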;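 further: 0% = DMSO with NPY challenge and 100% = BIIE0246 high control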
The depositor's hits bear a star; / = not tested or not shown. Most compounds without a hit are left out; they make up all but 2.8% or so of the library.

SMILES	EP2 mod	NPY-Y2 antag	EP2 antag	NPY Y1 blocker	NPY1 pot ag	NPY2 pot ag	NPY1 antag ctr	NPY-Y2 ant conf
COc1ccccc1N=C(C)C1=C(O)CC(c2ccccc2)CC1=O (configuration not stated)	-4	/	2	21*	-28	-14	/	/
Nc1nc(/C=C/c2ccc(F)cc2)nc(-c2ccccc2O)n1	-26	-1	9	4	17	12	/	/
Cc1cccc(Nc2nc(NCc3ccco3)c3ccccc3n2)c1	-91	27*	35	5	-2	10	22*	20*
COC(=O)c1ccc(CSc2nc3ccccc3c(=O)n2-c2ccccc2)o1	45	18*	18	13	-109	-37	10	47*
COc1ccc(CN2CCC(C(=O)N3CCN(c4ccccc4F)CC3)CC2)cc1OC	2	2	13	3	-10	8	/	/
Cc1ccc(/C=N/Nc2cccc3cccnc23)c(O)c1	15	3	4	2	-1	12	/	/
COc1ccc(OC)c2[nH]c(C(=O)N3CCC(C(=O)c4nc5ccccc5s4)CC3)cc12	-95	/	/	/	/	/	/	/
CC(=O)NC(Cc1c[nH]c2ccccc12)C(=O)OCC(=O)Nc1ccc2c(c1)OCO2 (configuration not stated)	-22	6	10	16	-1	5	/	/
COc1cc2[nH]c(=O)c(C(=O)NC3CCCC3)c(O)c2cc1OC	-20	/	3	/	/	/	/	/
CCOc1ccc(NC(=O)Nc2cc(-c3ccccc3)sc2C(=O)OC)cc1	9	-1	10	-1	8	-1	/	/
CC1CCCCN1C(=O)Cn1c(=O)n(Cc2cccs2)c2ncccc21 (configuration not stated)	-24	/	/	/	/	/	/	/
COc1ccc2c(c1)NC1(CCCN(C(=O)Cn3cnc4ccccc43)C1)c1cccn1-2 (configuration not stated)	-58	/	6	/	/	/	/	/
Cc1csc(NC(=O)c2cc(-c3ccco3)nc3ccccc23)n1	0	3	15	2	-1	-15	/	/
Clc1ccc(-c2nnn(Cc3nc4ccccc4s3)n2)cc1	-43	18*	5	11	-38	-22	20	24*
CCS(=O)(=O)N1Cc2ccccc2CC1C(=O)NC(C)C12CC3CC(CC(C3)C1)C2 (configuration not stated)	63*	19*	11	10	-7	-13	5	9
CCOc1ccc(-c2csc(N)c2C(=O)OC)cc1	25	4	13	0	-12	0	/	/
S=C(NCCc1ccccc1)N/N=C/c1cccc(Cl)c1Cl	22	26*	15	18	-66	-10	31*	50*
Cc1ccc(NC(=S)/N=C(\N)Nc2nc(C)c3cc(C)ccc3n2)c(C)c1	-38	18*	0	15	-7	3	16	20*
Cc1nnnn1-c1cccc(C(=O)N2CCC(C(=O)c3nc4ccccc4s3)CC2)c1	-17	/	/	/	/	/	/	/
O=C(O)c1ccccc1C(=O)Nc1ccc2c(c1)oc1ccccc12	18	/	6	/	/	/	/	/
Cc1ccc(C)c(N(CC(=O)N2CCN(Cc3ccc4c(c3)OCO4)CC2)S(C)(=O)=O)c1	-33	/	8	/	/	/	/	/
CCc1ccc2[nH]c(=O)c(CN(Cc3ccccc3)S(=O)(=O)c3ccc4c(c3)OCCO4)cc2c1	-86	/	13	/	/	/	/	/
COC(=O)/C(N=Nc1cccc(C(F)(F)F)c1)=C(\C)O	30	2	0	2	-23	-12	/	/
COc1ccc(CN2CCN(c3ncccn3)CC2)c(OC)c1	8	18*	10	15	18	1	1	0
COc1ccccc1CCNCc1ccc(OC)c(OCc2ccccc2)c1	24	20*	8	3	-3	-36	8	92*
SMILES	EP2 mod	NPY-Y2 antag	EP2 antag	NPY Y1 blocker	NPY1 pot ag	NPY2 pot ag	NPY1 antag ctr	NPY-Y2 ant conf
CCOc1cc(C2/C(=C(/O)c3ccc(Cl)cc3)C(=O)C(=O)N2CCOC)ccc1O (configuration not stated)	-8	/	6	/	/	/	/	/
COC(=O)C1=C(C(=O)OC)SC2(S1)C(C(=O)OC)=C(C(=O)OC)SC1=C2c2cccc(C)c2NC1(C)C	28	18*	6	5	7	-3	9	33*
CCc1n[nH]c(=S)n1/N=C/c1cc(Br)c(OC)cc1OC	25	21*	7	2	-16	2	6	18*
COc1ccc2nc(SCC(=O)N3CCCC3)c(C)cc2c1	-6	/	14	/	/	/	/	/
O=C(O)C1(C(=O)O)CCN(S(=O)(=O)c2ccccc2)CC1	17	/	14	/	/	/	/	/
CC(=O)N1CCN(c2ncnc3c2nnn3Cc2ccccc2)CC1	9	/	6	/	/	/	/	/
Cc1ccc(CN(CCCn2ccnc2)Cc2cccn2-c2ccccn2)o1	14	/	3	/	/	/	/	/
O=C(C1CCN(S(=O)(=O)c2ccc(F)cc2)CC1)N(Cc1cccs1)C1CCCC1	18	/	11	/	/	/	/	/
CCOc1ccc(C(C(=O)NC2CCCC2)N(Cc2ccccc2)C(=O)c2nsc(Cl)c2Cl)cc1 (configuration not stated)	33	25*	16	18	-25	-16	21*	14
C/C(CC1CC(COCC(C)C)OC1=O)=N\NC(N)=S (configuration not stated)	17	27*	12	3	-14	-10	2	1
CCC[N+]1(CC#CCC2(O)c3ccccc3-c3ccccc32)CCCCC1	-36	/	8	/	/	/	/	/
COc1ccc(C(=O)C(CN2CCOCC2)c2ccccc2)cc1F (configuration not stated)	6	17*	-5	17	-10	-35	4	5
CCOC(=O)c1c(-c2ccc(C)o2)csc1NC(=O)COC(=O)c1cccs1	19	20*	9	4	-26	-4	5	2
CCn1c(=O)c(C(=O)CN(C)Cc2cccc(OC)c2OC)c(N)n(Cc2ccccc2)c1=O	14	4	14	8	-12	-5	/	/
Cc1nc(-n2nnc3ccccc32)c2c3c(sc2n1)CCCC3	61*	22*	0	15	-23	-36	11	10
COc1cccc(-c2nc(CS(=O)(=O)CC(=O)NCc3ccccc3OC)c(C)o2)c1	8	22*	9	20	-35	-15	12	12
CC(=NC#N)c1c(C(F)(F)F)[nH]n(-c2nc3ccccc3s2)c1=O	-58	/	10	/	/	/	/	/
C=CCNC(=O)c1onc(CSc2ccccc2F)c1C(=O)O	-3	18*	16	15	-7	-37	19	12
COc1ccc(NC(=O)CSc2nc3ccccc3c(=O)n2CCCN2CCCCC2)c(OC)c1	3	24*	/	15	-45	-13	14	20*
OC[C@H]1O[C@@H](n2cnc3c(Nc4ccccc4)ncnc32)[C@H](O)[C@@H]1O	11	22*	15	14	-72	-20	11	49*
CCC(c1nnnn1C1CCCCC1)N1CCN(C2CCCC2)CC1 (configuration not stated)	-5	27*	11	9	-22	2	11	12
COCCn1c(SCC(=O)c2ccccc2)nc2ccccc2c1=O	-45	/	4	-3	-8	0	/	/
Cc1ccc(-n2c(SCC(=O)NC3CCCCC3)nnc2-c2ccco2)cc1	26	/	16	/	/	/	/	/
O=c1c2ccccc2nnn1CSc1ccccc1	22	24*	8	1	13	0	6	2
N#Cc1cc2ccccc2nc1SCC(=O)Nc1ccccc1N1CCOCC1	24	17*	/	8	9	-1	0	4
